High-throughput results as filed in PubChem.
PAFAH1B2 FP inh: blocks human PAF acetylhydrolase 1b catalytic subunit 2 | P68402 | recombinant PAFAH1B2, FP-rhodamine activity probe, fluorescence polarization | inhibition, % at 3.39 µM | 340,000 tested, 1.2% active | AID 492953;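 active = inhibition above the mean of all tested compounds plus 3 SD, cut at about 24% in these data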;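 also: 0% = enzyme with DMSO and 100% = wells lacking PAFAH1B2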
Target sequence (P68402 whole entry, looked up): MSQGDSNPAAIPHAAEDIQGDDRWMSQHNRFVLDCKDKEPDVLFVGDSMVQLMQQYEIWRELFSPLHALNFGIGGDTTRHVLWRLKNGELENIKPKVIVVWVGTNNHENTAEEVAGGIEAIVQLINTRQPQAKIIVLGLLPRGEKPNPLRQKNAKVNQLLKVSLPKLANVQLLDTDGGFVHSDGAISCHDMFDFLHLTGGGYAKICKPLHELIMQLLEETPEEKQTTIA
NR3A LBD binder: modulators (binders) of human NR3A ligand-binding domain | 340,000 tested, 2.5% active | NR3A LBD differential scanning fluorimetry, Tm shift; 0% = protein alone, 100% = glycine-bound protein | Tm shift relative to glycine control, % at 25 µM;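 active = melting temperature shift of at least 10% of the positive control shift, at one fixed dose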
PAFAH2 FP inh: PAFAH2 (human) inhibition; inhibition, % at 3.39 µM; AID 492956; Q99487; recombinant PAFAH2, FP-rhodamine activity probe, fluorescence polarization; 340,000 tested, 0.99% active;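 active = inhibition above the mean over all tested compounds plus 3 SD, cut at about 30% in these data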;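 also: inhibitors block probe labeling of enzyme so polarization drops; 0% = enzyme with DMSO and 100% = wells lacking PAFAH2 protein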
PAFAH1B3 FP inh: inhibitors of human PAFAH1B3. Q15102. recombinant PAFAH1B3, FP-rhodamine probe, fluorescence polarization. inhibition, % at 3.39 µM. 340,000 tested, 0.28% active. AID 492972;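 active = inhibition above the screen-wide average of all tested compounds plus 3 SD, cut at about 25% in these data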;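 also: 0% = enzyme with DMSO only and 100% = wells lacking PAFAH1B3 protein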
pPAFAH FP inh: pPAFAH (human) enzyme inhibition | 330,000 tested, 1.5% active | Q13093 | inhibition, % at 3.39 µM | recombinant pPAFAH, FP-rhodamine probe fluorescence polarization;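 active = inhibition above the mean inhibition across the screen plus 3 SD, cut at about 25% in these data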;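 also: inhibitors block binding of the rhodamine activity-based probe so polarization drops; 0% = enzyme with DMSO and 100% = wells lacking pPAFAH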
UCH37 DUB inh: human UCH37 deubiquitinating enzyme inhibition; AID 588478; purified proteasome/UCH37, Ub-AMC cleavage fluorescence; inhibition, % (concentration not given with the values); 330,000 tested, 0.33% active;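 active = mean inhibition over replicate wells above about 20%, limit read from the data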;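 also: 0% = compound-free wells with enzyme and 100% = wells lacking proteasome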
Target sequence (Q9Y5K5 whole entry, looked up): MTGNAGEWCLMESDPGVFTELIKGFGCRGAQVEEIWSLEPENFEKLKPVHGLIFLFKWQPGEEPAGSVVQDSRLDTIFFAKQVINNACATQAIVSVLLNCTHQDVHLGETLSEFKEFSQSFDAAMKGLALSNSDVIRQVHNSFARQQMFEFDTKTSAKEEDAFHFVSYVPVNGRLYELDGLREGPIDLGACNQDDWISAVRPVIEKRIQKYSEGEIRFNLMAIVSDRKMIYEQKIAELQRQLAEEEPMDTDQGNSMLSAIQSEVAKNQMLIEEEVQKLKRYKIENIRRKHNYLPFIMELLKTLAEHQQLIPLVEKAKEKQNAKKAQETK
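system = Proteasome-associated human UCH37 deubiquitinase | amount = 0.15 nM proteasome as dispensed | medium = pH 7.4 Tris-HCl (50 mM) with ovalbumin, ATP-MgCl2, DTT | incubation = 30 min preincubation with enzyme, 25 min cleavage at room temperature | detection = AMC fluorescence 355/460 nm | read-out basis = percent inhibition | controls = no-proteasome and no-compound wells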
* = called active by the depositor; x = no result shown. Rows were chosen to be rich in hits. Some 4.8% of all compounds tested hit in one or more screens of this group.

SMILES	PAFAH1B2 FP inh	NR3A LBD binder	PAFAH2 FP inh	PAFAH1B3 FP inh	pPAFAH FP inh	UCH37 DUB inh
O=C(N/N=C/c1ccc(Cl)cc1)c1cc2c(s1)-c1ccccc1CC2	3	12*	-8	1	1	x
CN(C(=O)c1ccc(NC(=O)Cc2cccc(NC(=O)C3CCCN(C(=O)CCc4ccccc4)C3)c2)cc1)C1CCCC1 (centres undefined)	6	22*	-9	-3	5	0
C=CCNC(=S)N/N=C/c1ccc(-c2ccc(Br)cc2)o1	3	16*	7	9	6	x
Nc1nc2ccc(N3CCOCC3)cc2s1	1	12*	-8	11	0	3
COc1ccc(NC(=O)c2sc(NC(=O)COc3ccccc3)nc2C)cc1	1	14*	5	7	-5	1
O=C(NN=Cc1cccc(O)c1)c1ccc(COc2cccc3cccnc23)cc1	x	x	x	x	x	4
O=C(Nc1ccc(Cl)cc1)Nc1nc(-c2ccccc2)cs1	-2	11*	-13	-3	2	x
CCOc1ccc2nc(NC(=O)Nc3cccs3)sc2c1	7	26*	6	11	15	3
CN(C)c1ccc(N=Nc2cccc(F)c2)cc1	4	1	11	1	2	2
CCCSc1cc(NCCOC(C)=O)c([N+](=O)[O-])c2nonc12	2	13*	-6	4	2	8
CC1=CC(C)[C@H](C=Nn2c(=O)[nH]c3c([nH]c4ccc(Br)cc43)c2=O)C(C)C1 (some centres undefined)	x	x	x	x	x	-6
O=[N+]([O-])c1ccc(Nc2nc(N/N=C\c3ccc4c(c3)OCO4)nc(N3CCCCC3)n2)cc1	-2	13*	-15	-10	8	x
CC(=NNc1ccc(C(=O)O)cc1)c1ccc2c(c1)Nc1ccccc1S2	x	x	x	x	x	-52
NC1CCN(c2nc3c(cc2F)c(=O)c(C(=O)O)cn3-c2ccc(F)cc2F)C1 (centres undefined)	-2	-1	1	-2	4	-7
COc1ccc(-c2nc(-c3ccc(NC(=O)c4ccncc4)cc3)no2)cc1OC	1	12*	-19	-3	-5	-1
CC(C)=CCC/C(C)=C/C=NNC(=O)c1cccc([N+](=O)[O-])c1	x	x	x	x	x	3
CC(=O)Nc1ccc(NC(=O)COC(=O)c2cc([N+](=O)[O-])ccc2N2CCOCC2)cc1	5	23*	3	10	11	6
CC(Oc1ccccc1)C(=O)Nc1ccc(S(=O)(=O)Nc2nccs2)cc1 (centres undefined)	6	0	15	3	-4	0
OC(Cc1ccncc1)(c1ccccc1)c1ccccc1	5	14*	4	-2	8	25*
Cc1cccc(C=Nn2c(-c3cc(-c4ccccc4)n[nH]3)n[nH]c2=S)c1	x	x	x	x	x	4
CNC(=O)CS(=O)CC(=O)Nc1cc(OCCOC)c(Cl)cc1Cl (centres undefined)	4	0	-1	3	30*	-2
CCN1C(=O)/C(=C\N(C)C)NC1=S	-3	-19	0	1	4	9
COc1ccc2c(Cl)c(C(=O)NN=C3CCCC(=O)C3)sc2c1	x	x	x	x	x	7
Cc1nc2ccccc2c(=O)n1N=Cc1ccc(O)c(O)c1O	x	x	x	x	x	11
CNN=C(Cc1nc2ccccc2[nH]1)c1ccc([N+](=O)[O-])cc1	x	x	x	x	x	8
SMILES	PAFAH1B2 FP inh	NR3A LBD binder	PAFAH2 FP inh	PAFAH1B3 FP inh	pPAFAH FP inh	UCH37 DUB inh
Cc1c(Cl)cccc1NC(=O)CSCc1cc(=O)[nH][nH]1	2	-1	-2	1	25*	5
O=C(Cn1cnc2c(nnn2Cc2ccccc2)c1=O)c1ccccc1	7	12*	-8	-6	5	3
CC(=NNC(=O)Cn1c(-c2ccccn2)nc2ccccc21)c1cccc(O)c1	x	x	x	x	x	1
CC(=NNC(=O)c1c(Cl)cnn1C)c1cccc(NC(=O)C(C)C)c1	x	x	x	x	x	4
CC(=NNS(=O)(=O)c1ccc(C)cc1)c1ccc(C)s1	x	x	x	x	x	0
COc1ccc(-c2cc(-c3ccc(C)cc3)n[nH]2)c(O)c1	3	31*	2	1	-11	3
CCCCNC(=O)Oc1c(Br)cc2sc(=O)oc2c1Br	x	x	x	x	52*	x
COC1=C(N)C(=O)c2nc(C)ccc2C1=O	27*	6	18	63*	x	x
Cc1cc(C(=O)NN=C2CC(C)CC(C)(C)C2)c(C)o1 (centres undefined)	x	x	x	x	x	2
COc1cc(/C=N/NC(=S)NCc2ccco2)cc(OC)c1OC	0	58*	-1	2	-3	x
COc1ccc(CCN=C(N)NS(=O)(=O)c2ccc(F)cc2)cc1	12	0	-8	-8	2	4
CN1CCN(N=Cc2ccc(Cl)c(Cl)c2)CC1	x	x	x	x	x	3
O=C(NN=Cc1ccccc1F)c1csc2c1CCCC2	x	x	x	x	x	0
CCOC(=O)C1=C(COC(=O)c2ccc([N+](=O)[O-])o2)NC(=O)NC1C (centres undefined)	6	3	11	12	2	21*
O=C(/C=C\c1ccccc1[N+](=O)[O-])Nc1ccccc1	-1	14*	-4	0	2	4
COc1ccc(CCN2C(=S)N(C)C(=O)C2CC(=O)Nc2ccc(OC)cc2)cc1 (centres undefined)	5	-4	8	9	5	-2
CCCCCNC(=O)C(C)Sc1ccc(Cl)cc1 (centres undefined)	30*	1	4	3	-2	0
Cc1ccc(Cn2c(=O)sc3ccccc3c2=O)cc1	2	11*	6	7	2	3
CC(=NNc1ccccn1)c1ccc(N2CCOCC2)cc1	x	x	x	x	x	7
CCCC(C)=NNC(=O)c1ccccc1O	x	x	x	x	x	-144
O=C(Cc1ccc(Br)cc1)NCCc1ccc(F)cc1	26*	-2	0	-1	-4	1
O=c1oc(-c2cccs2)nc2sc3c(c12)CCCCC3	10	2	17	13	-6	-10
CC(CC(=O)Nc1ccccn1)=NNC(=O)c1ccc2ccccc2c1	x	x	x	x	x	4
CCc1ccccc1NC(=O)c1ccc(NS(C)(=O)=O)cc1	x	0	x	x	5	0
